7 compounds from ChEMBL document CHEMBL1147367, “Bioactive furanonaphthoquinones from Crescentia cujete” (J Nat Prod, 1993) can be followed below.

Structures are written as SMILES. In brackets after ≈: the same amount, converted by molar mass.

Assay [1] has as its system Saccharomyces cerevisiae. Nature of the assay: DNA damaging activity against DNA repair-deficient RS 322YK (rad 52Y) yeast assessed as drug level required to produce 12 mm zone of inhibition. The format is functional. The essentials: (§1)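 Agar well-diffusion test on yeast: sample placed in 100 μl wells and growth-inhibition zones measured. Potency given as IC12 in μg/ml, the concentration giving a 12 mm inhibition zone. rad 52 strain RS 322 YK lacks the recombination pathway for double-strand-break repair. RS 188 N is the repair-proficient RAD+ counterpart.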

The test system of assay [2] is Saccharomyces cerevisiae. Nature of the assay: DNA damaging activity against RS 188N (RAD+) yeast assessed as drug level required to produce 12 mm zone of inhibition. Type of assay: functional. The essentials: as §1
A further assay concerns Vero. Nature of the assay: Cytotoxicity against african green monkey Vero cells. The format is cell-based. The following applies: Chlorocebus sabaeus. The essentials:
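Vero cells exposed to compound for 72 h; viability read by XTT staining; IC50 given in μg/ml.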

Usually IC50 stands for the concentration that gives 50% inhibition.

Consider `CC(O)c1cc2c(o1)C(=O)c1ccccc1C2=O` (stereo not given), for which the IC12 was 14 µg/mL with Saccharomyces cerevisiae [1] and 180 µg/mL with Saccharomyces cerevisiae [2]. In addition, 0.41 µg/mL (≈ 1.69 µM) corresponded to half-maximal inhibition with Vero (IC50).

With `CC(O)c1cc2c(o1)C(=O)c1cccc(O)c1C2=O` (stereo not given), the IC12 with Saccharomyces cerevisiae [1] worked out at 3 µg/mL; in the assay with Saccharomyces cerevisiae [2], 10 µg/mL. Also, in the assay on Vero, the IC50 stood at 0.21 µg/mL (≈ 0.813 µM).

On to `C=C(C)C1CC2=C(O1)C(=O)c1cccc(O)c1C2=O` (stereo not given), for which the IC12 with Saccharomyces cerevisiae [1] turned out to be 80 µg/mL; in the assay with Saccharomyces cerevisiae [2], 140 µg/mL.

In the case of `C=C(C)[C@@H]1OC2=C(C(=O)c3c(ccc(OC)c3OC)C2=O)[C@@H]1O`, the IC12 was 47 µg/mL with Saccharomyces cerevisiae [1] and greater than 1000 µg/mL with Saccharomyces cerevisiae [2]. The same compound returned an IC50 with Vero of 3.7 µg/mL (≈ 11.7 µM).

For the compound `C=C(C)[C@H]1CC2=C(O1)C(=O)c1cccc(OC)c1C2=O`, the figures for the IC12 in the assay on Saccharomyces cerevisiae [1] and in the assay on Saccharomyces cerevisiae [2] were 48 µg/mL and 280 µg/mL, respectively. The compound also registered an IC50 with Vero of 4.3 µg/mL (≈ 15.9 µM).

In the case of `C=C(C)[C@H]1CC2=C(O1)C(=O)c1ccc(OC)c(OC)c1C2=O`, the IC12 with Saccharomyces cerevisiae [1] was 33 µg/mL; in the assay on Saccharomyces cerevisiae [2], 120 µg/mL. The same compound registered an IC50 with Vero of 4.7 µg/mL (≈ 15.7 µM).

`CC[C@@]1(O)C(=O)OCc2c1cc1n(c2=O)Cc2cc3ccccc3nc2-1` [CAMPTOTHECIN]: the IC12 in the assay with Saccharomyces cerevisiae [1] amounted to 0.6 µg/mL; in the assay on Saccharomyces cerevisiae [2], 110 µg/mL. The midpoint of inhibition in the assay on Vero, the IC50, lay at 0.054 µg/mL (≈ 0.155 µM).
